Measurements: ChEMBL document CHEMBL3994571, “Caffeoyl Triterpenoid Esters as Potential Anti-ischemic Stroke Agents from Celastrus orbiculatus” (J Nat Prod, 2016)
The source made the active and inactive calls. No cut-off for these calls is given here.

How the values were obtained:
SH-SY5Y [1] = experiment: Neuroprotective activity against oxygen glucose deprivation-induced cell death in human SH-SY5Y cells assessed as increase in cell viability at 10 uM treated at beginning of 24 hrs reoxygenation period by MTT assay; assay type: functional, cell-based
In short: (§1)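 SH-SY5Y cells seeded at 2 × 10⁴ cells/well. Medium replaced by glucose-free EBSS (pH 7.4), then 1 h hypoxia (85% N₂, 10% H₂, 5% CO₂, 37 °C). Reoxygenated under normal culture for 24 h, compound added at start of reoxygenation. MTT read at 490 nm, given as % of non-OGD control. Mean ± SEM from three independent experiments.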

SH-SY5Y [2] = experiment: Neuroprotective activity in human SH-SY5Y cells assessed as reduction in oxygen glucose deprivation-induced morphological damage at 5 to 10 uM treated at beginning of 24 hrs reoxygenation period; assay type: functional, cell-based
In short: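 SH-SY5Y cells exposed to 1 h OGD in glucose-free EBSS (pH 7.4) under 85% N₂/10% H₂/5% CO₂ at 37 °C, then 24 h reoxygenation. Compound added after OGD at reoxygenation onset. Dendrite fragmentation and cell number assessed by morphological observation.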

SH-SY5Y [3] = experiment: Neuroprotective activity against oxygen glucose deprivation-induced cell death in human SH-SY5Y cells assessed as cell viability at 10 uM treated at beginning of 24 hrs reoxygenation period by MTT assay (reference value: 55.05 +/- 2.03%); assay type: functional; details: read-out: Activity; in short: as §1
SH-SY5Y [4] = experiment: Neuroprotective activity against oxygen glucose deprivation-induced cell death in human SH-SY5Y cells assessed as increase in cell viability treated at beginning of 24 hrs reoxygenation period by MTT assay; assay type: functional, cell-based; in short: as §1
SH-SY5Y [5] = experiment: Cytotoxicity against human SH-SY5Y cells at 1 to 10 uM after 24 hrs by MTT assay; assay type: cell-based
In short: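 SH-SY5Y cells grown in 1:1 MEM/F12 with 10% FBS and penicillin/streptomycin at 37 °C, 5% CO₂. Seeded at 2 × 10⁴ cells/well. Normal cells without OGD exposed to compound. Viability by MTT: 3 h at 37 °C in dark, formazan dissolved in DMSO, absorbance at 490 nm.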

Rattus norvegicus [6] = experiment: Neuroprotective activity against middle cerebral artery occlusion-induced Sprague-Dawley rat ischemic stroke model assessed as decrease in brain infarct volume at 10 mg/kg, iv dosed 2 hrs post onset of ischemia measured after 24 hrs of reperfusion by TTC staining based assay relative to control; assay type: functional; set-up: scale not given: the % may be the effect or the level left
In short: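 Male Sprague-Dawley rats, 230–280 g, under chloral hydrate (400 mg/kg i.p.). Left MCA occluded 2 h by 4-0 nylon filament, then reperfused; body temperature kept at 37.0 ± 0.5 °C. Edaravone as positive control. After 24 h reperfusion, 2 mm coronal sections stained with 1% TTC for 15 min, then fixed in 4% paraformaldehyde. White tissue scored as infarct. n = 11–14.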

Rattus norvegicus [7] = experiment: Neuroprotective activity against middle cerebral artery occlusion-induced Sprague-Dawley rat ischemic stroke model assessed as reduction in neurological score at 10 mg/kg, iv dosed 2 hrs post onset of ischemia measured after 24 hrs of reperfusion […]; assay type: functional, organism-based
In short: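 Male Sprague-Dawley rats, 230–280 g, given 2 h filament MCAO under chloral hydrate anaesthesia, then reperfused. Edaravone as positive control. After 24 h reperfusion, deficits rated by modified Neurological Severity Score on an 18-point scale (motor, visual, tactile); higher means worse. n = 11–14.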

C[C@H]1C(=O)CC[C@@H]2[C@]1(C)CC[C@H]1[C@@]2(C)CC[C@@]2(C)[C@@H]3C[C@](C)(COC(=O)/C=C/c4ccc(O)c(O)c4)CC[C@]3(C)CC[C@]12C
Activity (SH-SY5Y [1]): Active
Activity (SH-SY5Y [2]): Active
viability at 10 µM (SH-SY5Y [3]): 115%
Activity (SH-SY5Y [4]): Dose-dependent effect
Activity (SH-SY5Y [5]): Non-Toxic
Activity (Rattus norvegicus [6]): 14.2%
Activity (Rattus norvegicus [7]): Active

C[C@H]1C(=O)CC[C@@H]2[C@]1(C)CC[C@H]1[C@@]2(C)CC[C@@]2(C)[C@@H]3C[C@](C)(COC(=O)/C=C/c4ccc(O)cc4)CC[C@]3(C)CC[C@]12C
Activity (SH-SY5Y [1]): inactive
